The list is not random: actives were taken first. Their share in the collection is about 1.4%.
ATG4B inhibitor: blocks human ATG4B protease cleavage of LC3 substrate; ATG4B cleavage of LC3-PLA2, NBD-HPC fluorescence, 1 h; hit rate 0.51% among 340,000; Q9Y4P1; inhibition, % at 8.33 µM; in the data active = inhibition above about 40%
UCH37 DUB inh: inhibitors of human deubiquitinating enzyme UCH37. purified proteasome/UCH37, Ub-AMC cleavage fluorescence. inhibition, % (concentration not given with the values). Q9Y5K5. hit rate 0.33% among 330,000;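 active = mean inhibition over replicate wells above about 20%, limit read from the data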;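 note: 0% = compound-free wells with enzyme and 100% = wells lacking proteasome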
Target sequence (Q9Y5K5 whole entry, looked up): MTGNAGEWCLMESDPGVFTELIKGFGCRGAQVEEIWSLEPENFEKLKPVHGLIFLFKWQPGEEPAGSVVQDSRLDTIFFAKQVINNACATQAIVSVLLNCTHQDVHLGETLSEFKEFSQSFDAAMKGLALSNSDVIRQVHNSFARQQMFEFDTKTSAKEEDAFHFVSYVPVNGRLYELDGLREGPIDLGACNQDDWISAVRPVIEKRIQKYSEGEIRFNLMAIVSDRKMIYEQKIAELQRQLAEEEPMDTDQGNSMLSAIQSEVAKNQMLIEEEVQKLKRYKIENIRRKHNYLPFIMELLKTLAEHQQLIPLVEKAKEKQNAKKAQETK
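Material: Human UCH37 enzyme supplied as purified proteasome complex | Schedule: 30 min compound-proteasome preincubation then 25 min substrate reaction, room temperature | Detection: AMC fluorescence from Ub-AMC cleavage, excitation 355 nm, emission 460 nm | Benchmarks: Wells without proteasome as full block, compound-free enzyme plus substrate as uninhibited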
Tb MetRS inh: blocks T. brucei methionyl-tRNA synthetase activity. purified T. brucei MetRS, ATP depletion, Kinase-Glo luminescence. inhibition, % at 11.9 µM. hit rate 0.4% among 360,000;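 active = inhibition above a per-plate cutoff of the control wells' mean inhibition plus 3 SD, cut at about 5.5% in these data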;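 note: 0% = DMSO wells median and 100% = median of wells with control inhibitor compound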
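Material – parasite MetRS enzyme · Medium – HEPES-MgCl2-KCl buffer plus DTT, spermine, BSA, pyrophosphatase · Reagent – ATP, methionine and E. coli bulk tRNA substrates · Times – 15 min enzyme-compound preincubation, 2 h reaction, 10 min detection, 25 °C · Measured by – luminescence of leftover ATP · Evaluation – percent inhibition relative to median high and low control wells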
Rin1 Abl inh: human Rin1-Abl interaction inhibition; inhibition, % at 7.35 µM; TR-FRET Rin1/Abl binding, biochemical; hit rate 0.4% among 360,000; in the data active = inhibition above about 5%, passing the limit was not always enough
ATG4B conf: confirmation of human ATG4B inhibitors. shares compounds with ATG4B inhibitor. ATG4B protease fluorescent substrate cleavage assay. inhibition, % at 8.33 µM. hit rate 92% among 320; in the data active = inhibition above about 39%
PLA2 counter: inhibits human PLA2, flagging false ATG4B inhibitors; shares compounds with ATG4B inhibitor; purified PLA2, NBD-C6-HPC fluorescence, 45 min; inhibition, % at 8.33 µM; hit rate 66% among 1,600; in the data active = inhibition above about 50%
Target sequence (P04054 whole entry, looked up): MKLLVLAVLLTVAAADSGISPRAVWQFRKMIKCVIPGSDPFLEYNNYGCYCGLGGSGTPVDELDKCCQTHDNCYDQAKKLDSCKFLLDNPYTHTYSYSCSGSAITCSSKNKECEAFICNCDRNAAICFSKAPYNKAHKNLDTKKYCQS
The depositor's hits bear a star; . = not tested or not shown.

SMILES	ATG4B inhibitor	UCH37 DUB inh	Tb MetRS inh	Rin1 Abl inh	PLA2 counter	others
CC(=O)c1ccc(N2CCN(C(=O)c3ccco3)C(C)C2)c(F)c1 (stereo not given)	2	5	0	3	.
O=S(=O)(c1ccc(-c2csc(-c3cccnc3)n2)cc1)N1CCOCC1	-7	0	-1	-7	.
Cc1cccc(C(=O)Nc2scc(-c3ccc(Br)cc3)c2C(=O)O)c1	37	-9	-1	-1	.
O=c1cc(-c2ccc(O)c(-c3c(O)cc(O)c4c(=O)cc(-c5ccc(O)cc5)oc34)c2)oc2cc(O)cc(O)c12	82*	2	0	-2	76*
O=C(CNCc1ccccc1Cl)NCc1ccco1	-6	1	0	0	.
CC(C)Cn1c(SCC(=O)N2CCCCC2)nc2ccccc2c1=O	-2	-1	0	0	.
Cc1cccc(CSc2nnc(-c3cccs3)n2Cc2ccco2)c1	68*	4	-1	4	67*
Cc1ccc(OCc2nnc(SCC(=O)c3ccccc3)n2Cc2ccco2)cc1	60*	2	-1	3	63*
COC(=O)c1ccc(CSc2nc3c(c(=O)n2-c2ccc(Br)cc2)SCC3)o1	65*	3	0	5	73*
O=C(Nc1ccc(CN2CCOCC2)cc1)c1cccc(-c2cc3ccccc3oc2=O)c1	-30	-8	0	-8	.
CON(C)C(=O)CC(CN(Cc1ccccc1)C(=O)OC(C)(C)C)c1ccc(Cl)cc1 (stereo not given)	53*	0	-1	0	79*
O=c1[nH]cnc2c1nc(SCc1ccccc1)n2C1OC(CO)C(O)C1O (stereo not given)	8	5	0	4	.
O=C(Nc1ccc(C(=O)c2ccc(C(=O)O)c(C(=O)O)c2)cc1)c1ccccc1	1	7	0	1	.
COc1ccc(/C=C2\CCC(C3CCCC3)C2=O)cc1Cn1cccn1 (stereo not given)	68*	4	-2	0	65*
CCc1nc(N2CCN(S(C)(=O)=O)CC2)c2c3c(sc2n1)CCCC3	47*	2	-1	1	50
NC(=O)c1ccc(C(F)(F)F)n(Cc2c(Cl)cccc2Cl)c1=O	47*	-2	0	-2	50
CC(C)(C)c1cc(C(=O)NNc2cc(C(F)(F)F)ccc2Cl)n(Cc2ccccc2)n1	43*	3	-1	1	63*
COC(=O)C(Cc1ccc(OC(=O)c2ccccc2Cl)cc1)N1Cc2ccccc2C1=O (stereo not given)	83*	3	-2	-1	86*
CCc1ccc(S(=O)(=O)/N=C2\C=C(Nc3ccc(C(=O)O)cc3)C(=O)c3ccccc32)cc1	25	.	0	3	.
CCOC(=O)NNc1ccccc1	0	2	-1	-5	.
COC(=O)c1ccc(C(=O)N2CCCC(Nc3ccc(C(C)C)cc3)C2)nc1 (stereo not given)	42*	5	0	4	42	ATG4B conf=78*
COc1ccccc1C(=O)C1CCCN(C(=O)c2ccc3c(c2)OCCO3)C1 (stereo not given)	-16	6	-1	-5	.
Cc1ccc2nc3c(c(Nc4ccc5c(c4)OCCO5)c2c1)CCC3	42*	-1	0	-5	37	ATG4B conf=65*
CC(=O)c1cccc(NC(=O)C2C3C=CC(C3=C(c3ccccc3)c3ccccc3)C2C(=O)O)c1 (stereo not given)	79*	3	2	3	90*
COCCCNC(=O)c1cc(=O)n(Cc2ccc(Cl)cc2)c2ccccc12	-6	-9	0	1	.
SMILES	ATG4B inhibitor	UCH37 DUB inh	Tb MetRS inh	Rin1 Abl inh	PLA2 counter	others
Cc1cccc(C)c1NC(=O)COC(=O)c1c2c(nc3ccccc13)/C(=C\c1ccc3c(c1)OCO3)CCC2	44*	-319	0	-11	16
Cc1cccc(-n2c(C)cc(/C=C3\C(=N)N4N=C(CC(C)C)SC4=NC3=O)c2C)c1	12	-112	0	-6	.
CCOc1ccc(OCC)c(NC(=O)CN2CCC(NC(=O)c3cccc(F)c3)CC2)c1	79*	1	0	2	76*
O=C(O)c1nn(-c2ccc(F)cc2)ccc1=O	-2	4	1	0	.
CSc1nc2cc(Oc3cccc(Cl)c3Cl)c(Cl)cc2[nH]1	65*	0	-1	0	77*
COc1ccccc1CNc1ccc([N+](=O)[O-])cc1C	-3	5	0	1	.
O=C(O)/C=C\C(=O)Nc1ccc(Oc2ccccc2)cc1	-12	3	0	-1	.
O=C1Cc2ccccc2C(=O)N1c1ccccc1	5	-6	1	0	.
COCC(C)n1c(SCC(=O)Nc2ccc3c(c2)OCCO3)nc2ccccc2c1=O (stereo not given)	-13	4	0	2	.
Cc1ccc(CNS(=O)(=O)c2ccc(C(C)(C)C)cc2)n1C	86*	6	0	5	89*
O=C(OCc1cc(Cl)ccc1OC(F)F)c1cncc(Br)c1	52*	3	0	0	54*
COc1ccc(Br)cc1CNC(=O)CN1C(=O)C(c2ccccc2)Oc2cccnc21 (stereo not given)	59*	-2	0	1	67*
CC1CCN(c2nc(/C=C/c3ccccc3)nc3ccccc23)CC1	-2	-2	0	0	.
CCOC(=O)C1=CCN(S(=O)(=O)c2ccc(C)cc2)[C@H]1c1ccccc1Cl	.	.	0	1	.
CC1CC(C)CN(S(=O)(=O)c2ccc(C(=O)N3CCCC3)cc2)C1 (stereo not given)	7	2	-1	2	.
O=C(/C=C1\NC2(CCCC2)Cc2ccccc21)C(=O)N/N=C/c1ccc(O)c(O)c1	61*	.	0	0	68*
O=C(c1ccco1)N1C(=O)c2cccc3c(S(=O)(=O)N4CCCC4)ccc1c23	0	-48	-1	-1	.
O=C(Nc1nc(-c2ccccc2)cs1)c1cccc([N+](=O)[O-])c1C(=O)O	55*	2	-1	-3	65*
Cc1ccc(C(=O)Nc2cccc(NC(=O)c3ccc(C)c([N+](=O)[O-])c3)n2)cc1[N+](=O)[O-]	1	4	-1	0	.
CCc1nc(CN2CCN(Cc3ccc(F)c(F)c3)C(CCO)C2)c(C)[nH]1 (stereo not given)	4	2	-1	0	.
O=C1c2c(O)cccc2C(C2OC(CO)[C@@H](O)[C@H](O)[C@H]2O)c2cc(CO)cc(O)c21 (stereo not given in full)	3	4	0	0	.
Cc1cccc(NC(=S)Nc2cccc(C)n2)n1	1	0	-2	-3	.
O=c1cc(-c2ccc(O)c(O)c2)oc2cc(O)cc(O)c12	-5	1	0	1	.
N#CCC(=O)Nc1ccc(C(=O)OCC(=O)N=c2sccn2Cc2ccccc2Cl)cc1	41*	6	0	1	57*
O=C1C(SCCO)=C(SCCO)C(=O)c2ccccc21	44*	.	2	-2	-16	ATG4B conf=72*
Cc1ccccc1/C=N/Nc1nc2ccccc2[nH]1	-2	.	2	2	.
CC(C)c1ccc(NC2CCCN(C(=O)c3ccco3)C2)cc1 (stereo not given)	54*	3	0	-2	53*
O=C(NCc1ccc(Cl)nc1)c1csc([C@@H]2O[C@H](CO)[C@H](O)[C@H](O)[C@H]2O)n1	.	.	0	6	.
